Calls of active or inactive are those of the source. The calls are words filed in the database; no cut-off is given here.
Assays:
Rattus norvegicus [1] = test: Inhibition of food intake in 24 hrs food-deprived Wistar rat assessed at 0.3 mg/kg, ip; assay type: functional, organism-based; set-up: dose 0.3 mg/kg
Method in brief: (§1)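 Male Wistar rats (250–450 g), habituated to handling, food-deprived 24 h with water available; compound suspended in saline with Tween 80, given ip; 15 min later returned to home cage with weighed food; intake (g/kg) measured at 30, 60, 120 and 240 min; ≥8 rats per group, ANOVA vs vehicle.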

[2] = target: T1, Peroxisome proliferator-activated receptor alpha (Homo sapiens) (UniProt Q07869); test: Activation of human PPARalpha assessed as receptor-GST-TIF2 interaction by GST pull down assay
T1 sequence (whole entry): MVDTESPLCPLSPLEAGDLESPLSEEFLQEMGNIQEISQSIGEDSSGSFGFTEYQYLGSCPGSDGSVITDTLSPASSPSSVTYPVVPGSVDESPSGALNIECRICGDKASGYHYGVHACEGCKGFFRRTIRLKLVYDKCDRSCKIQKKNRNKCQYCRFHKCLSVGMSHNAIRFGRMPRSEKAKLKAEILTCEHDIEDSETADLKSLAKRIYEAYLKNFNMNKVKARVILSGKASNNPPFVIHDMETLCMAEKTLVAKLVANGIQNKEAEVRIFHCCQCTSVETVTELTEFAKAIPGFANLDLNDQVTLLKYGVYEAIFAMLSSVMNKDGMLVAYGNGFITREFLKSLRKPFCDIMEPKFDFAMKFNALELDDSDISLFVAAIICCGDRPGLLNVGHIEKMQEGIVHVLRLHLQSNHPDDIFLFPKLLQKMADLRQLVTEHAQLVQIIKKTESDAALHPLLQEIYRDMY

Mus musculus [3] = test: Inhibition of […]-induced hypothermia in mouse assessed as rectal temperature at 3 mg/kg ip after 15 mins; assay type: functional, organism-based; set-up: dose 3 mg/kg
Method in brief: (§2)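 Male 129S1/SvImJ mice given compound ip together with WIN 2 mg/kg ip; rectal temperature taken by probe at 3 cm depth before and 15 min after injection; compared with WIN alone by Student's t-test.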

Rattus norvegicus [4] = test: Inhibition of food intake in 24 hrs food-deprived Wistar rat assessed at 3 mg/kg, ip; assay type: functional, organism-based; set-up: dose 3 mg/kg; method in brief: as §1
Mus musculus [5] = test: Effect on rectal temperature in mouse at 3 mg/kg, ip after 15 mins; assay type: functional, organism-based; set-up: dose 3 mg/kg
Method in brief: (§3)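 Adult male 129S1/SvImJ mice (25–30 g); rectal temperature measured with a probe at 3 cm depth before dosing and 15 min after ip injection; tests run 9:00–15:00 h; mean ± SEM.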

Mus musculus [6] = test: Inhibition of […]-induced hypothermia in mouse assessed as rectal temperature at 10 mg/kg ip after 15 mins; assay type: functional, organism-based; set-up: dose 10 mg/kg; method in brief: as §2
Mus musculus [7] = test: Effect on rectal temperature in mouse at 10 mg/kg, ip after 15 mins; assay type: functional, organism-based; set-up: dose 10 mg/kg; method in brief: as §3
Mus musculus [8] = test: Inhibition of […]-induced decrease in locomotor activity in ip dosed mouse after 15 mins; assay type: functional, organism-based
[9] = target: Peroxisome proliferator-activated receptor alpha (Homo sapiens) (UniProt Q07869); test: Agonist activity at human PPARalpha expressed in human MCF7 cells coexpressing TIF2 by luciferase reporter gene assay

Row | SMILES | Activity [2] | Activity (Rattus norvegicus [1]) | Activity (Mus musculus [3]) | Activity (Rattus norvegicus [4]) | other results
1 | CCCCCCCC/C=C\CCCCCCCCNC(=O)c1cc(-c2ccc(Cl)cc2)n(-c2ccc(Cl)cc2)n1 | Active | inactive | Active | inactive | 
2 | CCCCCCCC/C=C\CCCCCCCCNC(=O)c1cc(-c2ccc(Cl)cc2)n(-c2ccccc2)n1 | Active | Active | inactive | Active | Activity (Mus musculus [5]): inactive
3 | CCCCCCCCCCCCCCCCNC(=O)c1cc(-c2ccc(Cl)cc2)n(-c2ccccc2)n1 | inactive |  | inactive |  | Activity (Mus musculus [8]): Active; Activity (Mus musculus [5]): inactive
4 | Cc1c(C(=O)NN2CCCCC2)nn(-c2ccc(Cl)cc2Cl)c1-c1ccc(I)cc1 |  |  |  |  | Activity [9]: inactive

More lines, main results first:

Row | Activity [2] | SMILES | Activity (Rattus norvegicus [1]) | Activity (Mus musculus [3]) | Activity (Rattus norvegicus [4]) | other results
5 | inactive | CCCCCCCCCCCCCCCCNC(=O)c1nn(-c2ccc(Cl)cc2Cl)c(-c2ccc(Cl)cc2)c1C | inactive |  | inactive | 
6 | inactive | CCCCCCCCCCCCCCCCNC(=O)c1cc(-c2ccc(Cl)cc2)n(-c2ccc(Cl)cc2)n1 |  |  |  | Activity (Mus musculus [6]): inactive; Activity (Mus musculus [7]): inactive
7 | inactive | CCCCCCCCCCCCCCCCNC(=O)c1cc(-c2ccc(Cl)cc2)n(-c2ccc(Cl)cc2Cl)n1 |  |  |  | 
8 | Active | CCCCCCCC/C=C\CCCCCCCCNC(=O)c1nn(-c2ccc(Cl)cc2Cl)c(-c2ccc(Cl)cc2)c1C |  |  |  | 
9 | Active | CCCCCCCC/C=C\CCCCCCCCNC(=O)c1cc(-c2ccc(Cl)cc2)n(-c2ccc(Cl)cc2Cl)n1 |  |  |  | 

From ChEMBL document CHEMBL1151688, “Antiobesity designed multiple ligands: Synthesis of pyrazole fatty acid amides and evaluation as hypophagic agents” (Bioorg Med Chem, 2008)
